Data set [1] has as its target T1, Beta-secretase 1 (Homo sapiens, UniProt P56817). Description: Inhibition of BACE1 expressing APP Swedish mutant using rhodamine-labeled EVNLDAEFK-quencher as substrate after 60 mins by FRET analysis.
Data set [2] addresses T2, Beta-secretase 2 (Homo sapiens, UniProt Q9Y5Z0). Description: Inhibition of BACE2 expressing APP Swedish mutant using rhodamine-labeled EVNLDAEFK-quencher as substrate after 60 mins by FRET analysis.
For data set [3], the target named is T2, Beta-secretase 2. Briefly: Inhibition of BACE2 expressing APP Swedish mutant using rhodamine-labeled EVNLDAEFK-quencher as substrate after 60 mins by Michaelis-Menten equation. In a few lines: (§1)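 Same FRET set-up (750 nM peptide substrate, KM 20 μM, 1 U/mL enzyme, pH 4.5 acetate, 60 min, 25 °C). Apparent KI derived from steady-state rates with and without inhibitor (vI, v0), then converted to absolute KI by correcting for substrate concentration and KM.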

Data set [4] deals with T1, Beta-secretase 1. Briefly: Inhibition of BACE1 expressing APP Swedish mutant using rhodamine-labeled EVNLDAEFK-quencher as substrate after 60 mins by Michaelis-Menten equation. In short, it runs like this:
as §1

The target of data set [5] is T1, Beta-secretase 1. Briefly: Inhibition of BACE1 in human H4 cells expressing APP Swedish K595N and M596L double mutant assessed as inhibition of amyloid beta (1 to 40) production after 24 hrs by whole cell assay. The data set is classed as cell-based. The following applies: pooled result: one value given for 2 cell lines, strains, targets or settings. In short, it runs like this:
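H4 neuroglioma cells carrying human APP K595N/M596L, seeded at 2 × 10⁵ cells/well and grown 24 h, then given increasing compound concentrations overnight (1% DMSO negative control). Medium Aβ40 or Aβ42 measured by sandwich immunoassay: biotinylated 4G8 plus C-terminal-specific rabbit antibodies, electrochemiluminescence read-out. Viability checked by MTT (0.5 mg/mL, 3 h, 570 nm). EC50 as mean of ≥3 experiments ± SD.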

Data set [6] can be described thus: Aqueous solubility of the compound. The data set is classed as physicochemical. The following applies: water. In short, it runs like this: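 Solubility estimated by HPLC. Salt sonicated 48 h in water, filtered through 0.45 μm, injected after a five-point calibration (1.44–18.0 mg/mL standards in acetonitrile/methanol 50:50 v/v; least-squares linear fit; triplicate injections). Reversed-phase C18 column, UV detection at 280 nm. Solubility taken where recovery began to fall with rising concentration.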

Data set [7] is described as follows: Selectivity ratio of IC50 for BACE2 to IC50 for BACE1.

pEC50, pIC50, pKi: −log10 of the molar value.

T1 sequence (P56817 whole entry): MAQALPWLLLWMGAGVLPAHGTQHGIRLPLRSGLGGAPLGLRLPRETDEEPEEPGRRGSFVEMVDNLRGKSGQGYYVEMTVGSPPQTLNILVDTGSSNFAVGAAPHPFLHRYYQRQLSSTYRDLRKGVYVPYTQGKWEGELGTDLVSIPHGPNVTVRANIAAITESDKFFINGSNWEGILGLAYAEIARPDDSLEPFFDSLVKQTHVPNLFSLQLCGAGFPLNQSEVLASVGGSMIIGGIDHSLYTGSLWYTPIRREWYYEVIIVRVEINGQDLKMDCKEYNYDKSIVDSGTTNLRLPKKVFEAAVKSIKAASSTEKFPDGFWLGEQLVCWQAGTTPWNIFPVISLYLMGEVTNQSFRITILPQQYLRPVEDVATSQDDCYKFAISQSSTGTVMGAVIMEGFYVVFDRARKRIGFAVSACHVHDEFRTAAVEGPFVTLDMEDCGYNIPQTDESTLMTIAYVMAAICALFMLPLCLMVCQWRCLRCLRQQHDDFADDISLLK
T2 sequence (Q9Y5Z0 63-518 limits assumed, stated change not applied): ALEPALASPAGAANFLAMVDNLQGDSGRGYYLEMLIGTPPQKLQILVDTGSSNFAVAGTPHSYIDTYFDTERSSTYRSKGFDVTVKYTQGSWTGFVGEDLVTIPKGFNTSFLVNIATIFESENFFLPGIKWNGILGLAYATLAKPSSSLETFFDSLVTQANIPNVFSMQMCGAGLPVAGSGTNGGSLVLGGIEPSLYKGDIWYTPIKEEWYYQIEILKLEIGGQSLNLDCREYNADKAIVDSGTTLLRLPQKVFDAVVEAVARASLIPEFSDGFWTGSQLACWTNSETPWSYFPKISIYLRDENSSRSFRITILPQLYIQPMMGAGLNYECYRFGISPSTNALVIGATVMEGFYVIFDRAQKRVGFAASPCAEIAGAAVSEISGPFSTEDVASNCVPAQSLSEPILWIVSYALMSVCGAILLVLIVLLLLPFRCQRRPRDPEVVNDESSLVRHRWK

As for `C[C@H](NC(=O)c1cc(-c2nc3ccccc3[nH]2)cc(N(C)S(C)(=O)=O)c1)c1ccccc1`, the pIC50 at Beta-secretase 1 [1] is 5.97; against Beta-secretase 2 [2], 5.67. Moreover, the pKi was 5.68 on Beta-secretase 2 [3] and 5.98 at Beta-secretase 1 [4].

For the molecule `COc1ccc2nc(-c3cccc(-c4cn5ccccc5n4)c3)[nH]c2c1`, the results for the pIC50 on Beta-secretase 1 [1] and at Beta-secretase 2 [2] were 7.59 and 5.48, respectively. The negative logarithm of the EC50 (pEC50) at Beta-secretase 1 [5] was 7.52. Also, the pKi was 5.49 on Beta-secretase 2 [3] and 7.60 at Beta-secretase 1 [4].

In the case of `Fc1ccc2nc(-c3cccc(-c4cn5ccc(F)cc5n4)c3)[nH]c2c1` [listing 1 of 2 here], the negative-log IC50 (pIC50) was 7.74 at Beta-secretase 1 [1] and 5.43 on Beta-secretase 2 [2]. Also, the pEC50 at Beta-secretase 1 [5] is 7.43. The negative-log Ki (pKi) on Beta-secretase 2 [3] was 5.45; at Beta-secretase 1 [4], 7.77.

Take `Cl.Fc1ccc2nc(-c3cccc(-c4cn5ccc(F)cc5n4)c3)[nH]c2c1`: the concentration in solution in data set [6] (solubility) came to 10000 µg/mL.

As to `CC(C)(C)Nc1c(-c2cccc(-c3nc4ccc(F)cc4[nH]3)c2)nc2ccccn12`, the pIC50 is 6.51 against Beta-secretase 1 [1] and 5.37 against Beta-secretase 2 [2]. Further, on Beta-secretase 1 [5], the negative logarithm of the EC50 (pEC50) was 6.03. Also, the pKi at Beta-secretase 2 [3] was 5.39; on Beta-secretase 1 [4], 6.52.

Turning to `COc1cccc(-c2cnc(-c3cc(C(=O)N[C@@H](C)c4ccccc4)cc(N(C)S(C)(=O)=O)c3)[nH]2)c1`, the Ratio IC50 in data set [7] is 30.

For the molecule `CC(C)(C)Nc1c(-c2cccc(-c3nc4ccccc4[nH]3)c2)nc2ccccn12`, the pIC50 is 6.29 against Beta-secretase 1 [1] and 5.42 on Beta-secretase 2 [2]. Moreover, the pKi was 5.43 on Beta-secretase 2 [3] and 6.31 at Beta-secretase 1 [4].

As for `C[C@H](NC(=O)c1cc(-c2nc(-c3ccccc3)c[nH]2)cc(N(C)S(C)(=O)=O)c1)c1ccccc1`, the pIC50 was 6.50 at Beta-secretase 1 [1] and 5.75 at Beta-secretase 2 [2]. The pEC50 on Beta-secretase 1 [5] is 6.35. Moreover, the negative logarithm of the Ki (pKi) is 5.76 at Beta-secretase 2 [3] and 6.52 at Beta-secretase 1 [4].

Consider `c1cc(-c2cn3ccccc3n2)cc(-c2nc3ccccc3[nH]2)c1`, for which the pIC50 at Beta-secretase 1 [1] was 6.02; on Beta-secretase 2 [2], 5.41. Further, at Beta-secretase 1 [5], the pEC50 is 5.81. Besides, the pKi at Beta-secretase 2 [3] is 5.42; at Beta-secretase 1 [4], 6.03.

For the molecule `CC(C)(C)Nc1c(-c2ccc(-c3nc4ccc(F)cc4[nH]3)cc2)nc2ccccn12`, the values for the negative logarithm of the IC50 (pIC50) against Beta-secretase 1 [1] and against Beta-secretase 2 [2] were 5.61 and 5.43, respectively. In addition, the negative-log Ki (pKi) was 5.44 at Beta-secretase 2 [3] and 5.62 on Beta-secretase 1 [4].

With `COc1ccc2nc(-c3ccc(-c4nc5ccccn5c4NC(C)(C)C)cc3)[nH]c2c1`, the pIC50 against Beta-secretase 1 [1] was 5.65; against Beta-secretase 2 [2], 5.54. Further, the Ratio IC50 in data set [7] came to 1.3. In addition, at Beta-secretase 1 [5], the pEC50 was 5.62. For the same molecule, the figures for the pKi at Beta-secretase 2 [3] and at Beta-secretase 1 [4] were 5.55 and 5.67, respectively.

For `COc1ccc2nc(-c3cccc(-c4nc5ccccn5c4NC(C)(C)C)c3)[nH]c2c1`, the negative-log IC50 (pIC50) on Beta-secretase 1 [1] was 6.75; at Beta-secretase 2 [2], 5.38. Moreover, the Ratio IC50 in data set [7] turned out to be 23. In addition, the negative-log EC50 (pEC50) on Beta-secretase 1 [5] was 6.51. In addition, the negative-log Ki (pKi) on Beta-secretase 2 [3] is 5.40; at Beta-secretase 1 [4], 6.60.

In the case of `C[C@H](NC(=O)c1cc(-c2ncc(-c3cccc(F)c3)[nH]2)cc(N(C)S(C)(=O)=O)c1)c1ccccc1`, the negative-log IC50 (pIC50) is 6.73 against Beta-secretase 1 [1] and 5.73 at Beta-secretase 2 [2]. For the same molecule, the negative-log Ki (pKi) was 5.74 on Beta-secretase 2 [3] and 6.74 on Beta-secretase 1 [4].

In the case of `Fc1ccc2nc(-c3cccc(-c4cn5ccccc5n4)c3)[nH]c2c1`, the negative-log IC50 (pIC50) was 7.46 against Beta-secretase 1 [1] and 5.50 against Beta-secretase 2 [2]. In addition, at Beta-secretase 1 [5], the pEC50 is 6.92. In addition, the pKi is 5.51 at Beta-secretase 2 [3] and 7.47 at Beta-secretase 1 [4].

As for `C[C@H](NC(=O)c1cc(-c2nc3cc(F)ccc3[nH]2)cc(N(C)S(C)(=O)=O)c1)c1ccccc1`, the pIC50 against Beta-secretase 1 [1] was 6.10; against Beta-secretase 2 [2], 5.67. Further, in data set [7], the Ratio IC50 worked out at 5. Further, the pEC50 at Beta-secretase 1 [5] is 6.64. Also, the pKi is 5.69 on Beta-secretase 2 [3] and 6.12 on Beta-secretase 1 [4].

Regarding `CC(C)(C)Nc1c(-c2ccc(-c3nc4ccccc4[nH]3)cc2)nc2ccccn12`, the negative logarithm of the IC50 (pIC50) was 5.26 on Beta-secretase 1 [1] and 5.25 at Beta-secretase 2 [2]. The negative logarithm of the Ki (pKi) on Beta-secretase 2 [3] is 5.26; on Beta-secretase 1 [4], 5.27.

As for `Fc1ccc2nc(-c3cccc(-c4cn5ccc(F)cc5n4)c3)[nH]c2c1` [listing 2 of 2 here], the Ratio IC50 in data set [7] worked out at 204.

On to `COc1cccc(-c2c[nH]c(-c3cc(C(=O)N[C@@H](C)c4ccccc4)cc(N(C)S(C)(=O)=O)c3)n2)c1`, for which the values for the negative-log IC50 (pIC50) against Beta-secretase 1 [1] and against Beta-secretase 2 [2] were 7.11 and 5.63, respectively. Moreover, the negative-log EC50 (pEC50) at Beta-secretase 1 [5] was 6.75. Besides, the values for the negative-log Ki (pKi) on Beta-secretase 2 [3] and at Beta-secretase 1 [4] were 5.64 and 7.21, respectively.

As for `COc1ccc2[nH]c(-c3cc(C(=O)N[C@@H](C)c4ccccc4)cc(N(C)S(C)(=O)=O)c3)nc2c1`, the results for the pIC50 against Beta-secretase 1 [1] and on Beta-secretase 2 [2] were 6.26 and 5.62, respectively. The Ratio IC50 in data set [7] worked out at 5. Further, the pKi on Beta-secretase 2 [3] was 5.63; on Beta-secretase 1 [4], 6.28.

A word on the pIC50: it is the negative decadic logarithm of the IC50, by convention in mol/L. A lower pIC50 goes with a large IC50. The term pKi denotes the Ki on a negative log10 scale, so that one unit is a factor of ten. For orientation: pEC50 means −log10 of the EC50, conventionally taken in molar units. Usually solubility stands for the dissolved amount per volume that the medium holds.

The record behind these values is ChEMBL document CHEMBL1921672, “Design, synthesis, and qualitative structure-activity evaluations of novel β-secretase inhibitors as potential Alzheimer's drug leads” (J Med Chem, 2011).
